This is an account of results in ChEMBL document CHEMBL3272137, “Narcotic antagonists. Synthesis and evaluation of some subsituted 1,2,3,4,5,6-hexahydro-1,4:2,6-dimethano-3-benzazocines” (J Med Chem, 1977).

Activity calls are given as the source filed them. No cut-off for these calls is given here.

The ED50 is the dose that gives a 50% effect, or the effect in half of the subjects.

The first series relates to Mus musculus. In words: Toxicity in mouse assessed as depression at 40 mg/kg, sc. The class given is organism-based. Also on record: dose 40 mg/kg, route subcutaneous. Conditions: in vivo. The essentials:
(§1)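 Given subcutaneously as salts in aqueous solution, with dose expressed as free base.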
Regarding `CCC12CC3CC(c4ccc(O)cc41)C(C2)N3CCC1CC1` (stereo unspecified), the Activity entry is “Toxic”.

In the next series the test system is Mus musculus. In words: Toxicity in mouse assessed as tremor at 40 mg/kg, sc. The conditions noted are these: in vivo. Also on record: dose 40 mg/kg, route subcutaneous. The class given is organism-based. The essentials: as §1
Consider `C=CCN1C2CC3c4ccc(O)cc4C(CC)(C2)CC31` (stereo unspecified), for which the Activity result was “Toxic”.

Another series concerns Mus musculus. In words: Analgesic activity in sc dosed mouse assessed as inhibition of phenylquinone-induced writhing. The class given is functional.
Settings: not given
An outline of the steps: (§2)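 Given subcutaneously as salts in aqueous solution, with doses expressed as free base. ED50 was derived by probit analysis of dose-response data using at least three dose levels and at least six animals per dose level.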
`CCC12CC3CC(c4ccc(O)cc41)C(C2)N3` (stereo unspecified): the ED50 worked out at 12.9 mg/kg.
`CN1CC[C@]23c4c5ccc(O)c4O[C@H]2[C@@H](O)C=C[C@H]3[C@H]1C5` [MORPHINE]: the 50% effective dose (ED50) is 0.26 mg/kg.
With `C=CCN1CC[C@]23c4c5ccc(O)c4O[C@H]2[C@@H](O)C=C[C@H]3[C@H]1C5` [NALORPHINE], the ED50 was 0.77 mg/kg.
On to `CC(C)=CCN1CC[C@]2(C)c3cc(O)ccc3C[C@H]1[C@H]2C` [(+)-PENTAZOCINE], for which the 50% effective dose (ED50) was found to be 3.7 mg/kg.
Consider `C=CCN1C2CC3c4ccc(O)cc4C(CC)(C2)CC31` (stereo unspecified), for which the ED50 was determined as 20 mg/kg.
Take `CN1C2CC3c4ccc(O)cc4C(C)(C2)CC31` (stereo unspecified): the 50% effective dose (ED50) was 31.8 mg/kg.
With `CCC12CC3CC(c4ccc(O)cc41)C(C2)N3C` (stereo unspecified), the 50% effective dose (ED50) turned out to be 24.3 mg/kg.

A further series has as its system Mus musculus. Description: Analgesic activity in mouse assessed as inhibition of phenylquinone-induced writhing at 40 mg/kg, sc. The class given is functional, organism-based. Set-up: dose 40 mg/kg.
Settings: not given
An outline of the steps: as §1
With `CCC12CC3CC(c4ccc(O)cc41)C(C2)N3CC1CCC1` (stereo unspecified), the inhibition entry was “inactive”.
On to `CC12CC3CC(c4ccc(O)cc41)C(C2)N3CC1CCC1` (stereo unspecified), for which the inhibition result is “inactive”.
In the case of `CCC12CC3CC(c4ccc(O)cc41)C(C2)N3CC1CC1` (stereo unspecified), the inhibition entry was “Active”.
Turning to `CCC12CC3CC(c4ccc(O)cc41)C(C2)N3CCC1CC1` (stereo unspecified), the inhibition entry was “Active”.
The same measure, in the same setting: then `CC12CC3CC(c4ccc(O)cc41)C(C2)N3CC1CC1` (stereo unspecified), with “Active”.
Consider `CC12CC3CC(c4ccc(O)cc41)C(C2)N3CCC1CC1` (stereo unspecified), for which the inhibition result is “inactive”.

In another series the test system is Mus musculus. Description: Narcotic antagonist activity in sc dosed mouse assessed as inhibition of oxymorphone-induced straub tail response.
Settings: not given
The class given is functional. An outline of the steps:
as §2
Consider `CCC12CC3CC(c4ccc(O)cc41)C(C2)N3CC1CCC1` (stereo unspecified), for which the ED50 amounted to 15 mg/kg.
For the molecule `CC(C)=CCN1CC[C@]2(C)c3cc(O)ccc3C[C@H]1[C@H]2C` [(+)-PENTAZOCINE], the ED50 was determined as 12 mg/kg.
Consider `CCC12CC3CC(c4ccc(O)cc41)C(C2)N3CC1CC1` (stereo unspecified), for which the ED50 is 2.24 mg/kg.
In the case of `CCC12CC3CC(c4ccc(O)cc41)C(C2)N3CCC1CC1` (stereo unspecified), the ED50 is above 20 mg/kg.
Still for that read-out and setting: then `C=CCN1C2CC3c4ccc(O)cc4C(CC)(C2)CC31` (stereo unspecified), with 8 mg/kg; and `CC12CC3CC(c4ccc(O)cc41)C(C2)N3CC1CC1` (stereo unspecified), with 0.96 mg/kg.

The next series relates to Mus musculus. In words: Narcotic antagonist activity in mouse assessed as inhibition of oxymorphone-induced straub tail response at 40 mg/kg, sc. The class given is functional, organism-based. Set-up: dose 40 mg/kg.
Settings: not given
The essentials: as §1
In the case of `CCC12CC3CC(c4ccc(O)cc41)C(C2)N3` (stereo unspecified), the inhibition result is “inactive”.
With `CC12CC3CC(c4ccc(O)cc41)C(C2)N3CC1CCC1` (stereo unspecified), the inhibition result is “inactive”.
`CN1C2CC3c4ccc(O)cc4C(C)(C2)CC31` (stereo unspecified): the inhibition result was “inactive”.
For `CC12CC3CC(c4ccc(O)cc41)C(C2)N3CCC1CC1` (stereo unspecified), the inhibition entry was “inactive”.
Consider `CCC12CC3CC(c4ccc(O)cc41)C(C2)N3C` (stereo unspecified), for which the inhibition result was “inactive”.

Another series relates to Mus musculus. Description: Narcotic antagonist activity in sc dosed mouse assessed as inhibition of oxymorphone-induced narcosis. The class given is functional.
Settings: not given
The essentials: as §2
`CCC12CC3CC(c4ccc(O)cc41)C(C2)N3CC1CCC1` (stereo unspecified): the ED50 is 5 mg/kg.
Same read-out and setting: to `C=CCN1CC[C@]23c4c5ccc(O)c4O[C@H]2[C@@H](O)C=C[C@H]3[C@H]1C5` [NALORPHINE] belongs 0.58 mg/kg; to `CC(C)=CCN1CC[C@]2(C)c3cc(O)ccc3C[C@H]1[C@H]2C` [(+)-PENTAZOCINE], 10.1 mg/kg; to `CCC12CC3CC(c4ccc(O)cc41)C(C2)N3CC1CC1` (stereo unspecified), 0.32 mg/kg.
As for `C=CCN1C2CC3c4ccc(O)cc4C(CC)(C2)CC31` (stereo unspecified), the ED50 was 1 mg/kg.
The same measure, in the same setting: to `CC12CC3CC(c4ccc(O)cc41)C(C2)N3CC1CC1` (stereo unspecified) belongs 0.63 mg/kg.

A further series concerns Rattus norvegicus. In words: Narcotic antagonist activity in sc dosed rat assessed as inhibition of morphine-induced analgesic activity by tail flick test. The class given is functional.
Settings: not given
An outline of the steps:
as §2
On the technique in general: Thermal pain tests record how soon the animal reacts.
For `CCC12CC3CC(c4ccc(O)cc41)C(C2)N3CC1CCC1` (stereo unspecified), the ED50 amounted to 10 mg/kg.
For `C=CCN1CC[C@]23c4c5ccc(O)c4O[C@H]2[C@@H](O)C=C[C@H]3[C@H]1C5` [NALORPHINE], the median effective dose (ED50) came to 0.38 mg/kg.
Take `CCC12CC3CC(c4ccc(O)cc41)C(C2)N3CC1CC1` (stereo unspecified): the ED50 came out at 0.44 mg/kg.
For `CCC12CC3CC(c4ccc(O)cc41)C(C2)N3CCC1CC1` (stereo unspecified), the ED50 is above 20 mg/kg.
On to `C=CCN1C2CC3c4ccc(O)cc4C(CC)(C2)CC31` (stereo unspecified), for which the ED50 came to 3.3 mg/kg.
On the same count and under the same terms, then `CC12CC3CC(c4ccc(O)cc41)C(C2)N3CC1CC1` (stereo unspecified), with 0.64 mg/kg.

In the next series the test system is Mus musculus. In words: Toxicity in mouse assessed as convulsion at 80 mg/kg, sc. The class given is organism-based. Set-up: dose 80 mg/kg, route subcutaneous. Conditions: in vivo. The essentials: as §1
On to `CCC12CC3CC(c4ccc(O)cc41)C(C2)N3` (stereo unspecified), for which the Activity result is reported as “Toxic”.
Still for that read-out and setting: to `CCC12CC3CC(c4ccc(O)cc41)C(C2)N3CC1CCC1` (stereo unspecified) belongs “Toxic”; to `CC12CC3CC(c4ccc(O)cc41)C(C2)N3CC1CCC1` (stereo unspecified), “Toxic”; to `CC12CC3CC(c4ccc(O)cc41)C(C2)N3` (stereo unspecified), “Toxic”.
The same measure, in the same setting: then `CCC12CC3CC(c4ccc(O)cc41)C(C2)N3CC1CC1` (stereo unspecified), with “Toxic”; and `CCC12CC3CC(c4ccc(O)cc41)C(C2)N3CCC1CC1` (stereo unspecified), with “Toxic”; and `C=CCN1C2CC3c4ccc(O)cc4C(CC)(C2)CC31` (stereo unspecified), with “Toxic”.
`CN1C2CC3c4ccc(O)cc4C(C)(C2)CC31` (stereo unspecified): the Activity result is listed as “Toxic”.
With `CC12CC3CC(c4ccc(O)cc41)C(C2)N3CC1CC1` (stereo unspecified), the Activity entry is recorded as “Toxic”.
The same measure, in the same setting: then `CC12CC3CC(c4ccc(O)cc41)C(C2)N3CCC1CC1` (stereo unspecified), with “Toxic”; and `CCC12CC3CC(c4ccc(O)cc41)C(C2)N3C` (stereo unspecified), with “Toxic”.

A further series has as its system Mus musculus. In words: Toxicity in mouse assessed as convulsion at 40 mg/kg, sc. Conditions: in vivo. The class given is organism-based. Set-up: dose 40 mg/kg, route subcutaneous. An outline of the steps: as §1
`CCC12CC3CC(c4ccc(O)cc41)C(C2)N3` (stereo unspecified): the Activity entry is “Toxic”.
On to `CCC12CC3CC(c4ccc(O)cc41)C(C2)N3CC1CCC1` (stereo unspecified), for which the Activity entry is given as “Toxic”.
